Measured values: ChEMBL document CHEMBL1667839, “Discovery of new anti-depressants from structurally novel 5-HT3 receptor antagonists: design, synthesis and pharmacological evaluation of 3-ethoxyquinoxalin-2-carboxamides” (Bioorg Med Chem Lett, 2011)

Columns and labels:
[1] = molecular target: T1, 5-hydroxytryptamine receptor 3A (Cavia porcellus, UniProt O70212); experiment: Antagonist activity at 5-HT3 receptor in guinea pig ileum muscle; assay type: functional, tissue-based; details: read-out: pA2 (converted)
T1 sequence (O70212 whole entry): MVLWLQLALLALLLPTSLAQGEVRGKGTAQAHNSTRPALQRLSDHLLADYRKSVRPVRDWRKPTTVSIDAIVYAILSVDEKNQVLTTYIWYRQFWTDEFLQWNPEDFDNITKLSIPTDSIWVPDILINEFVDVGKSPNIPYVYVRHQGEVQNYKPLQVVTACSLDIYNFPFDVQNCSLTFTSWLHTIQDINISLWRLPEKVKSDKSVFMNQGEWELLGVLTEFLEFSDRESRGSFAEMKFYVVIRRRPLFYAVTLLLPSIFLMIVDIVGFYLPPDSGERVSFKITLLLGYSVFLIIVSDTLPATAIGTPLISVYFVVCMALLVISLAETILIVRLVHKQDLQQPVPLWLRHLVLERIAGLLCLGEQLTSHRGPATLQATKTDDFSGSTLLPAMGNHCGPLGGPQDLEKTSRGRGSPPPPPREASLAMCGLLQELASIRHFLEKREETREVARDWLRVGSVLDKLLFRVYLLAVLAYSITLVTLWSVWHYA
In short: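 Longitudinal muscle myenteric plexus preparation from ileum of male Dunkin Hartley guinea pigs (350-400 g); antagonism measured against the 5-HT3 agonist 2-methyl-5-HT and expressed as pA2 by literature methods; mean of two separate experiments.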

Mus musculus [2] = experiment: Antidepressant activity in mouse assessed as immobility time at 1 mg/kg, ip by forced swimming test; assay type: functional; details: route intraperitoneal
Mus musculus [3] = experiment: Antipsychotic activity in Swiss Albino mouse assessed as spontaneous locomotor score at 1 mg/kg, ip measured for 10 mins by actophotometer; assay type: functional; details: route intraperitoneal
In short: (§1)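 Swiss Albino mice (23 ± 2 g) given compound intraperitoneally in 10% PEG-400 in water; spontaneous locomotor activity counted in an actophotometer over 10 min as locomotor score; n = 8 per group, mean; one-way ANOVA with Dunnett's test versus vehicle-treated group.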

Mus musculus [4] = experiment: Antidepressant activity in Swiss Albino mouse assessed as immobility time at 0.5 mg/kg, ip by forced swimming test (reference value: 165.6 +/- 03.2 sec); assay type: functional; details: route intraperitoneal
Mus musculus [5] = experiment: Antipsychotic activity in Swiss Albino mouse assessed as spontaneous locomotor score at 0.5 mg/kg, ip measured for 10 mins by actophotometer; assay type: functional; details: route intraperitoneal; in short: as §1
Mus musculus [6] = experiment: Antidepressant activity in Swiss Albino mouse assessed as immobility time at 2 mg/kg, ip by forced swimming test; assay type: functional; details: route intraperitoneal
Mus musculus [7] = experiment: Antipsychotic activity in Swiss Albino mouse assessed as spontaneous locomotor score at 2 mg/kg, ip measured for 10 mins by actophotometer; assay type: functional; details: route intraperitoneal; in short: as §1

Kb [1] [nM]	Structure (SMILES)	Time (Mus musculus [2]) [s]	Activity (Mus musculus [3]) [score]	Time (Mus musculus [4]) [s]	Activity (Mus musculus [5]) [score]	Time (Mus musculus [6]) [s]	Activity (Mus musculus [7]) [score]
10000	CCOc1nc2ccccc2nc1C(=O)N1CCN(c2ccccc2)CC1	134	382	–	–	–	–
100	CCOc1nc2ccccc2nc1C(=O)N1CCN(c2ccccc2OC)CC1	113.3	360	115.3	351	122	366
158	CCOc1nc2ccccc2nc1C(=O)N1CCN(c2ccc(OC)cc2)CC1	114.6	356	159	352	121.6	361
1000	CCOc1nc2ccccc2nc1C(=O)N1CCN(c2ccc(Cl)cc2)CC1	146.6	364	–	–	–	–
251	CCOc1nc2ccccc2nc1C(=O)N1CCN(c2cccc(Cl)c2)CC1	110.6	352	83.6	361	76.6	358
7940	CCOc1nc2ccccc2nc1C(=O)N1CCN(c2cccc(C(F)(F)F)c2)CC1	148	356	–	–	–	–
15800	CCOc1nc2ccccc2nc1C(=O)Nc1cccnc1	144	365	–	–	–	–
25100	CCOc1nc2ccccc2nc1C(=O)N1CCN(Cc2ccccc2)CC1	160	366	–	–	–	–
20	CCOc1nc2ccccc2nc1C(=O)N1CCN(C)CC1	94	350	125	353	130	356
31.6	CCOc1nc2ccccc2nc1C(=O)N1CCN(CC)CC1	98	360	159.3	349	128	352
158	C=CCN1CCN(C(=O)c2nc3ccccc3nc2OCC)CC1	127	360	152	345	118	352
126	CCOc1nc2ccccc2nc1C(=O)NCCN(C)C	117.7	349	133.6	345	96	343
20000	CCOc1nc2ccccc2nc1C(=O)NCCN(CC)CC	162	362	–	–	–	–
63.1	CCOc1nc2ccccc2nc1C(=O)NCCc1c[nH]c2ccccc12	104	350	150.3	366	79.3	355
10000	CCOc1nc2ccccc2nc1C(=O)Nc1ccc(N(CC)CC)cc1	145	374	–	–	–	–
–	Cc1nccn1CC1CCc2c(c3ccccc3n2C)C1=O (stereo not drawn) [ONDANSETRON]	100.4	388	130.2	368	95.1	400
